Usually MIC stands for the smallest concentration in the dilution series that meets the test's criterion for growth inhibition. Read a low MIC as greater potency.

Data set [1] concerns RAW264.7. Kind of data set: Cytotoxicity against mouse RAW264.7 cells at 25 ug/ml incubated for 48 hrs by MTT assay. The data set is classed as toxicity, cell-based. The settings on record: raw264.7, 48 h, at 25 µg/mL. Put shortly:
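RAW 264.7 mouse macrophages were grown in RPMI with 10% FBS plus penicillin/streptomycin to 80–90% confluency. About 5000 cells/well were seeded on poly-L-lysine-coated plates and held 24 h at 37 °C, 5% CO2. Compound was added at 25 μg mL−1 for 48 h at 37 °C. MTT (0.5 mg mL−1) was added for 3 h, and formazan was read at 595 and 625 nm. Result is % inhibition.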
In general terms: Formazan colour is commonly taken as a measure of viable cells.

For data set [2], the system named is Staphylococcus aureus. In words: Antibacterial activity against Staphylococcus aureus ATCC 6538 by broth microdilution method. The data set is classed as functional. Put shortly: (§1)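 CLSI broth microdilution on wild-type strains. E. coli ATCC 8739, P. aeruginosa ATCC 27853 and K. pneumoniae ATCC 10031 served as Gram-negatives. S. aureus ATCC 6538 and E. faecalis ATCC 19433 served as Gram-positives. H. pylori ATCC 700392 was tested as the […]. Ciprofloxacin was the reference drug. MIC is given in μM as the mean of three experiments.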

Data set [3] concerns Helicobacter pylori. In words: Antibacterial activity against Helicobacter pylori ATCC 700392 by broth microdilution method. In kind it is functional. In a few lines:
as §1
(In broth dilution the organism is exposed to a series of concentrations in liquid medium.)

Data set [4] is described as follows: Selectivity index, ratio of cytotoxicity against mouse RAW264.7 cells to MIC for Mycobacterium tuberculosis H37Rv. In kind it is toxicity, cell-based. The settings on record: read-out: Selectivity Index. Put shortly:
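SI is cytotoxicity divided by the MABA MIC (μg mL⁻¹) against H37Rv. For cytotoxicity, RAW 264.7 cells were grown in RPMI with 10% FBS and penicillin/streptomycin. About 5000 cells per well were seeded on poly-L-lysine plates and held 24 h at 37 °C, 5% CO2. Compounds were added at 25 μg mL⁻¹ for 48 h, then MTT (0.5 mg mL⁻¹) for 3 h. Formazan was read at 595/625 nm and reported as % inhibition.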

The subject of data set [5] is Mycobacterium tuberculosis. In words: Potency index, ratio of ethambutol MIC to test compound MIC for antitubercular activity against Mycobacterium tuberculosis H37Rv. In kind it is functional.
For data set [6], the system named is Mycobacterium tuberculosis. In words: Potency index, ratio of nitazoxanide MIC to test compound MIC for antitubercular activity against Mycobacterium tuberculosis H37Rv. In kind it is functional.
Data set [7] has as its system Escherichia coli. In words: Antibacterial activity against Escherichia coli ATCC 8739 by broth microdilution method. The data set is classed as functional. In a few lines:
as §1

The subject of data set [8] is Klebsiella pneumoniae. In words: Antibacterial activity against Klebsiella pneumoniae ATCC 10031 by broth microdilution method. In kind it is functional. Put shortly: as §1
For data set [9], the system named is Enterococcus faecalis. Kind of data set: Potency index, ratio of nitazoxanide MIC to test compound MIC for antibacterial activity against Enterococcus faecalis ATCC 19433. In kind it is functional.
Data set [10] concerns Enterococcus faecalis. Kind of data set: Antibacterial activity against Enterococcus faecalis ATCC 19433 by broth microdilution method. In kind it is functional. Put shortly: as §1
Data set [11] has as its system Mycobacterium tuberculosis. Kind of data set: Antimycobacterial activity against Mycobacterium tuberculosis H37Rv incubated for 7 days by alamar blue assay. Conditions: 168 h, time 7 day. In kind it is functional. Put shortly: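 Two-fold serial dilutions in 7H9-S, with growth and sterile controls, incubated at 37 °C for 7 days. Alamar Blue then added and incubated overnight. MIC is the lowest concentration preventing the blue-to-pink change. Means of three experiments.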
A general note: Alamar Blue is a resazurin reagent that responds to reducing activity.

In data set [12] the test system is Pseudomonas aeruginosa. Kind of data set: Antibacterial activity against Pseudomonas aeruginosa ATCC 27853 by broth microdilution method. The data set is classed as functional. Put shortly: as §1

The structures appear in SMILES notation. Values after ≈ are worked out from the molar mass of the structure shown.

Take `CC(=O)Oc1cc(N=[N+]=[N-])ccc1C(=O)Nc1ncc([N+](=O)[O-])s1`: the Cell growth inhibition in data set [1] is 17.54%. The minimum inhibitory concentration (MIC) was determined as 11.5 µM (≈ 4 µg/mL) in data set [2]; 11.5 µM (≈ 4 µg/mL) in data set [3]; 8.61 µM (≈ 3 µg/mL) in data set [7]; 34.5 µM (≈ 12 µg/mL) in [8]; 2.15 µM (≈ 0.749 µg/mL) in data set [10]; 1.56 µg/mL (≈ 4.48 µM) in [11]. The MIC in data set [12] amounted to 91.9 µM (≈ 32 µg/mL). The selectivity ratio in data set [4] was found to be 16. In addition, the results for the Ratio in data set [5], in data set [6] and in data set [9] were 1.7, 5 and 25, respectively.

Source of the values: ChEMBL document CHEMBL5356992, “New nitazoxanide derivatives: design, synthesis, biological evaluation, and molecular docking studies as antibacterial and antimycobacterial agents” (RSC Med Chem, 2023).
